Assay results taken from publication PMC7931646 (The Journal of Experimental Medicine, 2021).

Experiments:
[1] = Liver microsomal stability, rat; assay type: in vitro ADME; conditions: liver microsomes
Method in brief: (§1)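 Test compound at 1 µM was incubated for 30 min with liver microsomes at 1 mg/ml (human, rat or mouse). Result is percent of parent compound remaining.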

[2] = Liver microsomal stability, mouse; assay type: in vitro ADME; conditions: liver microsomes
Method in brief: as §1

[3] = Plasma protein binding, equilibrium dialysis; assay type: in vitro ADME; conditions: rat
Method in brief: (§2)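 Equilibrium dialysis of test compound in human, rat or mouse plasma against buffer across a semipermeable membrane. Compound concentrations in both compartments were measured by LC/MS, and percent bound was derived from them.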

[4] = Plasma protein binding, equilibrium dialysis; assay type: in vitro ADME; conditions: mouse
Method in brief: as §2

hERG channel = hERG channel (Homo sapiens, UniProt Q12809); test: Patch-Xpress patch-clamp hERG assay in HEK-293 cells; assay type: cell-based
hERG channel, sequence (Q12809 whole entry): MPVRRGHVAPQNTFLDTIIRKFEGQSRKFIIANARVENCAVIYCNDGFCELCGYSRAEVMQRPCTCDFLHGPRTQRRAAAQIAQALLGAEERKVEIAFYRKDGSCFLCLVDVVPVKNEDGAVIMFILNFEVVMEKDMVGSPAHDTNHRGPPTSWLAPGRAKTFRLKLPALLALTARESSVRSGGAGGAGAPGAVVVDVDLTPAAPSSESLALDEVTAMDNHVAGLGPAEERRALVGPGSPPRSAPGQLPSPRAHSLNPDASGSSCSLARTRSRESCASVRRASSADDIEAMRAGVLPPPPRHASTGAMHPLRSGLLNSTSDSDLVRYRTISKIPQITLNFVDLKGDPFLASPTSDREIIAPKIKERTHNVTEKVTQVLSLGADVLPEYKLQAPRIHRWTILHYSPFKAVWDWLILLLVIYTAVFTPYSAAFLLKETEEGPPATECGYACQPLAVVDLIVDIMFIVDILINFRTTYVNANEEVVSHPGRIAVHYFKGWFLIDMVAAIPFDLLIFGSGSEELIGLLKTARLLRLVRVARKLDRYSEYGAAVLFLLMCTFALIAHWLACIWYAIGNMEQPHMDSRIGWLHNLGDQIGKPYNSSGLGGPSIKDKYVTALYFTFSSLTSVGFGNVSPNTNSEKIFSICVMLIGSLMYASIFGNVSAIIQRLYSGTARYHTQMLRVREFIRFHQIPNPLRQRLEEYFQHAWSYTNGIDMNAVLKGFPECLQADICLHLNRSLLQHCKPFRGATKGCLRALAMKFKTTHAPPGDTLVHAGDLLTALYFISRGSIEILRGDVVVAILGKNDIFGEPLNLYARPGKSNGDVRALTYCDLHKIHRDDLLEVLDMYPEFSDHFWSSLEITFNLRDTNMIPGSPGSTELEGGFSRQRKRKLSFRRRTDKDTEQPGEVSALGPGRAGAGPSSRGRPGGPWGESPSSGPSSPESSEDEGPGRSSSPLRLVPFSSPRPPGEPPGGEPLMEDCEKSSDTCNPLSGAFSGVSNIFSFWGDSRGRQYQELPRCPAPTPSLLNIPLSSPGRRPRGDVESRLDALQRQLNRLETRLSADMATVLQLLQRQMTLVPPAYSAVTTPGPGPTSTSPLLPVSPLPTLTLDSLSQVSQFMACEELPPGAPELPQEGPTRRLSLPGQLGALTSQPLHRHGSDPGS

histamine H1 = histamine H1 (Homo sapiens, UniProt P35367); test: CEREP off-target radioligand binding panel; conditions: read-out: inhibition of ligand binding
histamine H1, sequence (P35367 whole entry): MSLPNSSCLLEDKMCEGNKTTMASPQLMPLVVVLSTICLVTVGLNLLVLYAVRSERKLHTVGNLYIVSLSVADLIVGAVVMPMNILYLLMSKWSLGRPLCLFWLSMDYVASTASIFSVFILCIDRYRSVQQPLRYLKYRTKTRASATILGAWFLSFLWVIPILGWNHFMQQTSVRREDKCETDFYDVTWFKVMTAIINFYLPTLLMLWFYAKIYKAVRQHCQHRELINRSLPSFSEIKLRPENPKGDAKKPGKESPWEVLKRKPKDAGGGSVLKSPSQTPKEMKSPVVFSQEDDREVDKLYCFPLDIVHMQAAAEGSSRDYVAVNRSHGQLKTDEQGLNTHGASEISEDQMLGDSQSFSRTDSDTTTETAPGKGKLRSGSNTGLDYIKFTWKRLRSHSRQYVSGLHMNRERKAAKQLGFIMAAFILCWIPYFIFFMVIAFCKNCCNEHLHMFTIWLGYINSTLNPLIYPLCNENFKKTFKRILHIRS
Method in brief: (§3)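 CEREP secondary-pharmacology panel of 55 receptors, transporters and ion channels. Test compound at 10 µM was assessed for inhibition of binding of a radiolabelled reference ligand specific to each target. Result is percent inhibition of ligand binding.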

κ opioid receptors = test: CEREP off-target radioligand binding panel; conditions: 10 µM
Method in brief: as §3

μ opioid receptors = μ opioid receptors (Homo sapiens, UniProt P35372); test: CEREP off-target radioligand binding panel; conditions: read-out: inhibition of ligand binding
μ opioid receptors, sequence (P35372 whole entry): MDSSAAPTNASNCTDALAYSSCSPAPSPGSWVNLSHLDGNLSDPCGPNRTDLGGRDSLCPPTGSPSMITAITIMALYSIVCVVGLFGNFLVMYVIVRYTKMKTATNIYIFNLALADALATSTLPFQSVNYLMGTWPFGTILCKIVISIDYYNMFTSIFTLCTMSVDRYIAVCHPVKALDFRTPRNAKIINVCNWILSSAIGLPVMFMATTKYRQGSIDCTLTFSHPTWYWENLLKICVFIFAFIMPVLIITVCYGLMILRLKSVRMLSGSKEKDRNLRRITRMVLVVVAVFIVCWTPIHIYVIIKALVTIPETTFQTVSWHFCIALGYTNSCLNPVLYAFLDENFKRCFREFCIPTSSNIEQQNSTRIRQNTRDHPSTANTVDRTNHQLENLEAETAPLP
Method in brief: as §3

sodium channel (Site 2) = test: CEREP off-target radioligand binding panel; conditions: 10 µM
Method in brief: as §3

[5] = Single-dose i.v./po PK in male Sprague-Dawley rats; assay type: in vivo, rat
Method in brief: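 Sprague-Dawley rats received a single i.v. dose of 1 mg/kg (n = 13) or an oral dose of 5 mg/kg (n = 3). Plasma was sampled at 5 min (i.v. only), 15 and 30 min, 1, 2, 4, 8 and 12 h, and 24 and 48 h (po only). Oral bioavailability came from i.v./po comparison; fabs came from kinetic analysis.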

[6] = Single-dose i.v./po PK in cynomolgus macaques; assay type: in vivo, cynomolgus macaque; conditions: for clearance: male, cynomolgus monkey, plasma, iv, 1 mg/kg
Method in brief: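 Cynomolgus monkeys received a single i.v. dose of 1 mg/kg. Whole blood was collected at set time points and processed to plasma. Drug levels were measured with a bioanalytical method validated for NHP plasma. Clearance was derived from the plasma concentration–time data.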

[7] = test system: Aβ42 and Aβ40 levels in plasma and brain; test: Acute single-dose time course efficacy in C57BL/6J mice; assay type: in vivo, mouse
[8] = test system: Aβ42, Aβ40, Aβ38 in plasma and brain extracts; test: Chronic 3-mo efficacy in PSAPP transgenic mice; assay type: in vivo, mouse; conditions: 25 mg/kg/d po
Method in brief: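 Female PSAPP (APPswe/PSEN1dE9) mice and wild-type C57BL/6J controls, 9–10 per group, housed at 22°C on a 12:12 h light cycle. Treatment began at 90 or 180 d of age: vehicle (80% PEG 400, 20% water, 0.1% Tween 20) or test compound 25 mg/kg/d by oral gavage for 3 mo. Brain Aβ peptides were then measured.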

cerebral amyloidosis = test: Immunohistochemistry of amyloid deposition; assay type: in vivo, mouse; conditions: 25 mg/kg/d, 3 mo
Method in brief: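 Female PSAPP mice began treatment at 90 or 180 d of age with vehicle (PEG 400/water/Tween 20) or test compound 25 mg/kg/d by oral gavage for 3 mo. Cerebral amyloid deposition in cortex and hippocampus was assessed by immunohistochemistry with anti-Aβ mAb 3D6, alongside Iba1 staining for microgliosis.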

[9] = test system: Aβ42, Aβ40, Aβ38 in plasma, brain and CSF; test: 9-d repeat-dose pharmacodynamics in male Sprague-Dawley rats; assay type: in vivo, rat; conditions: 5 mg/kg po daily 9 d, 4 h post dose
Method in brief: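 Male Sprague-Dawley rats, n = 14 per dose level, received vehicle (80% PEG 400, 20% water, 0.1% Tween 20) or test compound at 5, 25 or 50 mg/kg orally once daily for 9 d. Sampling was 4 h after the day-9 dose: plasma, brain extracts, and CSF from the cisterna magnum. Aβ38/40/42 were measured by MSD multiplex assay. Results are mean ± SEM, analysed by ANOVA.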

[10] = 7-d dose range-finding toxicity and toxicokinetic study in rats; assay type: in vivo, rat
[11] = GLP in vitro micronucleus evaluation; assay type: cell-based; conditions: data not shown
[12] = Human PK and 50% effective dose projection
[13] = Estimation of effective AUC and unbound Ceffective in rodents
[14] = single oral dose 5 mg/kg, 6–12 h after administration
[15] = PSAPP mice treated from 3 mo of age (prophylactic)
[16] = PSAPP mice treated from 6 mo of age (disease-modifying)

## COc1nc(-c2cc(C)c(N[C@@H](C)c3cc(F)cc(F)c3)nn2)ccc1-n1cnc(C)c1 [Compound 2, (S)-N-(1-(3,5-difluorophenyl)ethyl)-6-(6-methoxy-5-(4-methyl-1H-imidazol-1-yl)pyridin-2-yl)-4-methylpyridazin-3-amine]
[1]
  remaining at 0.5 h, 1 µM: 76%
[2]
  remaining at 0.5 h, 1 µM: 91%
[3]
  % PPB R: 99.9%
[4]
  % PPB M: 99.9%
hERG channel
  IC50: 7.3 µM
  safety margin between Aβ42 IC50 and hERG IC20: > 100 fold
hERG channel; human, HEK-293 cells expressing hERG
  IC20: 1300 nM
Histamine H1
  inhibition at 10 µM: > 50%
κ opioid receptors
  inhibition of ligand binding: Greater than 50%
μ opioid receptors
  inhibition at 10 µM: > 50%
Sodium channel (Site 2)
  inhibition of ligand binding: Greater than 50%
[5]; hepatic blood flow 75 ml/min/kg
  CL as percent of reported hepatic blood flow: < 10%
[5]; kinetic analysis
  fraction of dose absorbed from intestinal lumen (fabs): ~90%
[5]; male, Sprague-Dawley, rat, plasma, iv, 1 mg/kg, CL
  clearance: 6 mL/min/kg
[6]; NHPs, hepatic blood flow 50 ml/min/kg
  CL as percent of reported hepatic blood flow: < 10%
[6]; CL, NHPs
  clearance: 5.5 mL/min/kg
[6]; Cl, NHP
  clearance: 5.52 mL/min/kg
[7]; [14]
  reduction of brain Aβ42 levels: ~50%
  reduction of plasma Aβ42 levels: ~70%
[7]; single oral dose 10 mg/kg
  duration of appreciable lowering of brain Aβ42 peptide levels: ~24 h
  reduction of Aβ42 levels in brain at peak reduction: > 70%
  reduction of Aβ42 levels in plasma at peak reduction: > 90%
[7]; single oral dose 5 or 10 mg/kg
  time of maximal reduction of Aβ42 levels in plasma: 1 h
[8]; [15]
  reduction of brain Aβ42, detergent-insoluble (formic acid) extract: 54%
  reduction of brain Aβ42, detergent-soluble (RIPA buffer) extract: 44%
[8]; [16]
  reduction of brain Aβ42, detergent-insoluble (formic acid) extract: 39%
  reduction of brain Aβ42, detergent-soluble (RIPA buffer) extract: 45%
Cerebral amyloidosis; 6-mo-old PSAPP mice (prophylactic group), P < 0.01
  attenuation of cerebral amyloidosis (mAb 3D6), cortex and hippocampus: greater than twofold
Cerebral amyloidosis; 9-mo-old PSAPP mice (disease-modifying group), P < 0.03
  cerebral amyloidosis (mAb 3D6), cortex and hippocampus, vs vehicle: statistically significant decrease
[9]
  Brain % Aβ42 ∆ vs vehicle (↓ reduction): 54%
  Brain %Aβ40 ∆ vs vehicle (↓ reduction): 29%
  CSF % Aβ42 ∆ vs vehicle (↓ reduction): 41%
  CSF %Aβ40 ∆ vs vehicle (↓ reduction): 29%
  Plasma % Aβ40 ∆ vs vehicle (↓ reduction): 57%
  Plasma % Aβ42 ∆ vs vehicle (↓ reduction): 78%
[10]; both, Sprague-Dawley, rat, in vivo
  NOAEL at 7 d: ≥ 50 mg/kg
[10]; rats, 7-d DRF
  safety margin over the efficacious dose (5 mg/kg): 10–20 fold
[11]
  GLP in vitro micronucleus evaluation: negative
[12]
  fabs in humans (expected): ~90%
[12]; allometric scaling from mouse, rat, NHP
  predicted human CL: ~300 mL/h/kg
[12]; human, plasma
  AUC: 4320 ng·h/mL
[13]; plasma unbound fraction 0.1%
  unbound average Ceffective: ~0.58 ng/mL
[13]; plasma unbound fraction 1.0%
  unbound average Ceffective: 5.8 ng/mL
[13]; rat, plasma
  AUC: 13800 ng·h/mL
